This is an account of results in ChEMBL document CHEMBL1142125, “Bioactive lignans from Peperomia duclouxii” (J Nat Prod, 2007).

One test has as its system WI-38. As to the kind of experiment: Growth inhibition of human WI38 cells. Type of test: functional, cell-based. The procedure, abridged:
(§1)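 Growth inhibition assays. WI-38 cells were kept in Eagle's MEM and VA-13 cells in RITC 80-7, both with 10% (v/v) FBS and 80 µg/mL kanamycin. HepG2 cells were kept in D-MEM with 10% (v/v) FBS and 80 µg/mL kanamycin. IC50 is the concentration giving 50% growth inhibition.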

For another test, the system named is WI-38 VA13. In words: Growth inhibition of human VA13 cells. It counts as functional, cell-based. The method in brief:
as §1

The test system of the next test is HepG2. As to the kind of experiment: Growth inhibition of human HepG2 cells. Type of test: functional, cell-based. The method in brief:
as §1

The subject of test [1] is A549. In words: Inhibition of IL-1-alpha-induced ICAM1 in human A549 cells. It counts as functional, cell-based. The procedure, abridged: (§2)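 ICAM-1 induction assay. Human A549 cells were grown in RPMI 1640 with heat-inactivated 10% FBS, penicillin G and streptomycin. Cells were stimulated with recombinant IL-1α or TNF-α. Cell-surface ICAM-1 was detected with mouse anti-human ICAM-1 antibody C167 plus a peroxidase-conjugated goat anti-mouse IgG, and an IC50 was derived.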

For test [2], the system named is A549. In words: Inhibition of TNF-alpha-induced ICAM1 in human A549 cells. Type of test: functional, cell-based. The procedure, abridged:
as §2

The test system of test [3] is A549. As to the kind of experiment: Cytotoxicity against human A549 cells by MTT assay. Type of test: cell-based. The method in brief:
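Cell viability was measured by MTT assay in human A549 cells grown in RPMI 1640 with heat-inactivated 10% FBS, penicillin G and streptomycin. This was done alongside the IL-1α/TNF-α-stimulated ICAM-1 induction assay, and an IC50 was derived.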
In general terms: Tetrazolium dyes change colour on reduction, which living cells bring about.

Test [4] is described as follows: Effect on calcein accumulation in human multidrug-resistant 2780AD cells at 0.25 ug/mL relative to control. It counts as functional, A2780 ADR. The procedure, abridged:
(§3)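 Calcein accumulation assay. Multidrug-resistant human ovarian cancer 2780AD (AD10) cells were grown in RPMI-1640 with 10% (v/v) FBS and 80 µg/mL kanamycin. Calcein formed from calcein AM by endogenous esterase served as the efflux probe. Cells were tested at 0.25, 2.5 and 25 µg/mL. Read-out was fluorescence per well, as the mean of triplicates, expressed relative to the untreated control or to the verapamil positive control.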

Test [5] is described as follows: Effect on calcein accumulation in human multidrug-resistant 2780AD cells at 2.5 ug/mL relative to control. Type of test: functional, A2780 ADR. The method in brief: as §3
A short description of test [6]: Effect on calcein accumulation in human multidrug-resistant 2780AD cells at 25 ug/mL relative to control. It counts as functional, A2780 ADR. The procedure, abridged: as §3
The nature of test [7]: Effect on calcein accumulation in human multidrug-resistant 2780AD cells at 0.25 ug/mL relative to verapamil. Type of test: functional, A2780 ADR. The method in brief: as §3
Test [8] is described as follows: Effect on calcein accumulation in human multidrug-resistant 2780AD cells at 2.5 ug/mL relative to verapamil. Type of test: functional, A2780 ADR. The procedure, abridged: as §3
The nature of test [9]: Effect on calcein accumulation in human multidrug-resistant 2780AD cells at 25 ug/mL relative to verapamil. It counts as functional, A2780 ADR. The method in brief: as §3

Converted amounts (≈) assume the structure as drawn. Bounds are passed on as bounds.

By IC50 is commonly meant the concentration needed to halve the response being measured. Low readings indicate higher potency, high ones lower potency. Regarding `COc1cc([C@@H]2OC[C@@H]3[C@H]2CO[C@H]3c2cc(OC)c3c(c2)OCO3)cc(OC)c1O`, the figures for the IC50 in the test with WI-38, in the test with WI-38 VA13 and in the test with HepG2 were 96.6 µg/mL (≈ 232 µM), more than 100 µg/mL and more than 100 µg/mL, respectively.

As to `COc1cc(C[C@H]2CO[C@H](c3cc(OC)c4c(c3)OCO4)[C@H]2CO)cc2c1OCO2`, the IC50 in the test with WI-38 was 74.3 µg/mL (≈ 178 µM); in the test on WI-38 VA13, 99.1 µg/mL (≈ 238 µM); in the test with HepG2, 72 µg/mL (≈ 173 µM).

`COc1cc([C@@H]2c3c(cc4c(c3OC)OCO4)C[C@H](COC(C)=O)[C@@H]2COC(C)=O)cc(OC)c1O`: the IC50 in the test on WI-38 was 41.3 µg/mL (≈ 82.2 µM); in the test on WI-38 VA13 it was 62.4 µg/mL (≈ 124 µM); in the test with HepG2, 74.4 µg/mL (≈ 148 µM); in the test on A549 [1] it was 107 µM; in the test on A549 [2], 13.4 µM; with A549 [3] it was more than 316 µM.

With `COc1cc([C@H]2OC[C@H]3[C@@H]2CO[C@@H]3c2ccc3c(c2)OCO3)cc(OC)c1O`, the half-inhibitory concentration (IC50) with WI-38, with WI-38 VA13 and in the test on HepG2 was more than 100 µg/mL each time.

For `COc1cc([C@@H]2OC[C@@H]3[C@H]2CO[C@H]3c2cc(OC)c3c(c2)OCO3)cc(O)c1O`, the results for the IC50 with WI-38, with WI-38 VA13 and with HepG2 were 49.8 µg/mL (≈ 124 µM), 5.3 µg/mL (≈ 13.2 µM) and 13.2 µg/mL (≈ 32.8 µM), respectively. For the same compound, the Activity is 101% in test [4]; 105% in [5]; 169% in [6]; 103% in test [7]; 92% in test [8]; 117% in test [9].

Regarding `COc1cccc2c1C(=O)c1c(O)c3c(c(O)c1C2=O)C[C@@](O)(C(=O)CO)C[C@@H]3O[C@H]1C[C@H](N)[C@H](O)[C@H](C)O1` [DOXORUBICIN], the IC50 was found to be 0.76 µg/mL (≈ 1.4 µM) with WI-38, 0.08 µg/mL (≈ 0.147 µM) in the test with WI-38 VA13 and 0.48 µg/mL (≈ 0.883 µM) in the test on HepG2.

Turning to `COc1cc([C@H]2OC[C@@H]3C(c4cc(OC)c(O)c(OC)c4)OC[C@H]23)ccc1O` (some centres not stated) [MEDIORESINOL], the IC50 in the test with WI-38 was 76.9 µg/mL (≈ 198 µM); in the test with WI-38 VA13, more than 100 µg/mL; with HepG2, 84.7 µg/mL (≈ 218 µM).

`CC(=O)O[C@H]1C(=O)[C@@]2(C)[C@H]([C@H](OC(=O)c3ccccc3)[C@]3(O)C[C@H](OC(=O)[C@H](O)[C@@H](NC(=O)c4ccccc4)c4ccccc4)C(C)=C1C3(C)C)[C@]1(OC(C)=O)CO[C@@H]1C[C@@H]2O` [PACLITAXEL]: the IC50 with WI-38 came to 0.02 µg/mL (≈ 0.0234 µM); in the test with WI-38 VA13, 0.01 µg/mL (≈ 0.0117 µM); in the test with HepG2, 0.05 µg/mL (≈ 0.0586 µM).

As for `COc1ccc(CCN(C)CCCC(C#N)(c2ccc(OC)c(OC)c2)C(C)C)cc1OC` (configuration not stated) [VERAPAMIL], the Activity in test [4] is given as 99%; in test [5], 114%; in [6], 145%; in test [7], 100%; in [8] it was 100%; in test [9], 100%.

`COc1cc([C@H]2OC[C@@H]3C(=O)OC[C@@H]32)cc(OC)c1OC` [ZHEPIRESINOL]: the IC50 in the test with WI-38 came out at 57.7 µg/mL (≈ 196 µM); in the test on WI-38 VA13 it was 50.7 µg/mL (≈ 172 µM); in the test with HepG2, 60.2 µg/mL (≈ 205 µM).
